This passage reports Bmax with compound and Kd results from PubChem BioAssay AID2378 (NMMLSC, 2010).

Structures are written as SMILES.

The target of this experiment is Cell division control protein 42 homolog (Homo sapiens) (UniProt P60953). Kind of experiment: Cdc42 GTP Bmax and Kd shifts – biochemical, EDTA buffer, varying GTP, mechanism study for Ras-family GTPase inhibitor project, late-stage follow-up (AID 2378). As to conditions: GST-Cdc42 beads, BODIPY-GTP binding, flow cytometry. Put shortly: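 Test system: GST-Cdc42 on glutathione beads / Quantity: 4 µM GST-Cdc42 for bead loading / Doses: 10 µM compound, single dose / Times: 4 °C overnight capture, 2 min pre-incubation / Technique: flow cytometry measurement of bead-associated BODIPY-GTP fluorescence / Read-out basis: Bmax and Kd from one-site binding fit / Controls: DMSO vehicle reference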
Chain of Cell division control protein 42 homolog (Homo sapiens) (P60953 whole entry, looked up): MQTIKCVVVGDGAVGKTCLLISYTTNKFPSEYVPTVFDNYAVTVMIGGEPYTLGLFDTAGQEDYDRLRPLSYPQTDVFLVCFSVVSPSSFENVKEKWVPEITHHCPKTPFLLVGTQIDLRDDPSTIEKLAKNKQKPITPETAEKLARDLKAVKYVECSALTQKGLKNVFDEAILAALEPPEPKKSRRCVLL

`COc1ccc(C2CC(c3ccccc3)=NN2c2ccc(S(N)(=O)=O)cc2)cc1` (configuration not stated): the Bmax with compound (at 10 µM, stronger effect = lower value) is 19800. Further, for the setting “measured here: GTP Kd with compound”, the Kd came to 0.0464 µM.
